Reference: the RNAGym collection of RNA variant scans (doi:10.1126/science.aae0568)
This sample holds only a part of the variants without activity.

B1: tRNA (parent)
chain: GUUCCGUUGGCGUAAUGGUAACGCGUCUCCCUCCUAAGGAGAAGACUGCGGGUUCGAGUCCCGUACGGAACG

Variants of: B1
Assay: yeast fitness relative to wild type (ratio to wild type); higher = fitter; tRNA-Arg(CCU), competitive growth, 37 C, YPD
Summary of the method: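 A pool of Saccharomyces cerevisiae strains, each with a tRNA-Arg(CCU) gene variant at the native genomic locus, was competed in YPD at 37°C for 24 hours across six parallel replicates. The variants had been chemically synthesised at a 3% per-site mutation rate over 69 sites, and gene amplicons before and after competition were read by 100-nucleotide paired-end sequencing. Darwinian fitness relative to wild type rested on changes in genotype frequencies. Genotypes required ≥ 100 starting reads, and estimates < 0.5 were set to 0.5.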

Variant	yeast fitness
GUUCCGUUGGCGUAAUGGUAACGCAUCUCCCUCUUAAGGAGAUGACUGCGGGUUCAAGUCCCGUACGGAACG [G25A C34U A43U G56A]	≤ 0.5
GUUCCGUUGGCGUAAUGGUCACGCGUCUCCCUCCUAAGGAGAAGACUGCGGGUUCGAGUCCCGCACGGAACG [A20C U64C]	0.984
GUUCCGUUGGCAUAAUGGUAACGCGUCUCACUCCUAAGGAGAAGACUGCGGGUUCGAGUCCCGUACGGAACG [G12A C30A]	0.915
GUUCCGUUGGCGUAAUGGUAACGCGUCUCCCUACUAAGGAGAAGACUCCGGGUUCGAGUCCCGUACGGAGCG [C33A G48C A70G]	≤ 0.5
GUUCCGUUGGCGUAAUGGUAACGCAUCUCCCUCCUAAGGACAAGACUGCGGGUUCGAGUCCCGUACGGAACG [G25A G41C]	0.974
GUUCCGUUGGCGUAAUGGUAACGCGUCUCCCUCCCAAGGAGAAGACUGCGGGUUCGAGUGUCGUACGGAACG [U35C C60G C61U]	≤ 0.5
GUUCCGUUGGCGUAAUGGUAACCCGUCUCCCUCCUAAGGAGAACAUUGCGGGUUCGAAUCCCGUACGGAACG [G23C G44C C46U G58A]	≤ 0.5
GUUCCGUUGACGUAAAGGUAACGCGUCUCCCUCCUAAGGAGAAGACUGCGGGUUCGAGUCCCAUACGGAACG [G10A U16A G63A]	≤ 0.5
GUUCCGUUCGCGUAAUGGUAAAGCGUCUCCCUCAUAAGGAGAAGACUGCGGGUUCGAGUCCCGUACGGAACG [G9C C22A C34A]	≤ 0.5
GUUCCGUUGGGGUAAUGGUAACGCGUUUCCCUCCUAUGGAGAAGACUGUGGGUUCGAGUCCCGUACGGAACG [C11G C27U A37U C49U]	≤ 0.5
GUUCCGUUGGCGUAAUGGUAACGCGUCUGCCUCCUAGGGAGAAGUCUGCGGGUUCGAGUCCCGUACGCAACG [C29G A37G A45U G68C]	≤ 0.5
GUUCCGUUGGCGUAAUAGUAACGCGUCUCCCUCCUAAGGAGACGACUGUGGGUACCAGUCCCGUUCGGACCG [G17A A43C C49U U54A G56C A65U A70C]	0.565
GUUCCGUUGGCAUAAUGGUAACGCGUCUCCCUCCUAAGGAGAAGACUGCGGGUUCGAGUCCCGUACGGCACG [G12A A69C]	0.866
GUUCCGUUGGCGUACUGGUAACGCGUCGCCCUCCUAAGGAGAAGGCUGCGCGUUCGAGUCCCGUACGGAGCG [A15C U28G A45G G51C A70G]	0.584
GUUCGGUUGGGGUAAUGGUAACGCGUCUCCCUCCUAAGGAGAAAACUGCCGGUCCGAGUCUCGUACGGUCCG [C5G C11G G44A G50C U54C C61U A69U A70C]	≤ 0.5
GUUCCGUUGGCGUAAUGGUAACGCGUCUCCCUCCUAAGGAGAAGGCUGCGGGUUUGAGUCCCGUACGGAACG [A45G C55U]	0.704
GUUCCGUUGGCGUAGUGGUAACGCGUCUCCCCCCUAAGGAGAAGACUGCGGGUUCGAGUCCCGUACGGAACG [A15G U32C]	0.983
GUUCCGUUGGCGUCAUGGUAACGCGUCUCCCUCCUAAGGAGAAGACUGCGGCUUGGAGUCCCGUACGGAACG [A14C G52C C55G]	0.546
GUUCCGUUGGCGUAAUGGUAACGCGUCUUACUCCUAAGGAGAAGACUGCGGGUUCGAGUCCCGUACGGAACG [C29U C30A]	0.744

Variant	yeast fitness
GUUCCGUUGGCGUAAUGGUAACGCGUCUCCCUUCUAAGGAGAAGACUGAGGGUUCGACUCCCGUACGGUACG [C33U C49A G58C A69U]	0.52
GUCCCCUUGGCGUUAUGGUAACGCAUCUCCCUCCUAAAGAGAAGACAGCGGGUUCGAGUGCCGUACGGAGCG [U3C G6C A14U G25A G38A U47A C60G A70G]	0.51
GUUCCGUUGGCGUAAUGGUAACGAGUCUCCCUCCUAAGAAGAAGACUGCGGGUUCGAGUACCGUACGGAACG [C24A G39A C60A]	≤ 0.5
GUUCCGUUGGCAUAAUGGUAACGCGUCUCCCUCCUAAGGAGAAGGCCGCGGGUUCGAGACCCGUACGGAACG [G12A A45G U47C U59A]	≤ 0.5
GUUCUGUUGGCGUAAUGGUAGCGAGUCUCCCUCCUAAGGAGCAGACUGCGGGUUCGAGUCCCGUACGGAACG [C5U A21G C24A A42C]	≤ 0.5
GUUCCGUUGGCGUGUUGGUAACGCCUCUCCCUCCUAAGGAGAAGACUGCGGGUUCGAGUCCCGUACGGAACG [A14G A15U G25C]	≤ 0.5
GUUCCGCUGGCGUAAUGGUAACGCGUCUCCCUCCUAAGGAGAAGAGUGCAGGUUCGAGUCCGGCACGGAACG [U7C C46G G50A C62G U64C]	0.695
GUUCCGUUGGCGUAAUGGUUUCGCGUCUCCCUCCUAAGGAGAAGACUGCGGGUUCGAGUCCCGUUCAGAACG [A20U A21U A65U G67A]	≤ 0.5
GUUCCGUUGGCGUAACGGUAACGUGUCUCCCUUCUAAGGAGAAGACUGCGGGUUAGAGUCCCGUACGGAACG [U16C C24U C33U C55A]	≤ 0.5
GUUAAGUUGGCGUAAUGGUUACGCGUCUCCCUCCUAAGGAGAAGAUUACGGGUUCGAGUCCCGUACGGAACG [C4A C5A A20U C46U G48A]	≤ 0.5
GUUCCGUUGGCGUGGUGGUAACGCGUCUCCCUCCUAAGGAGAAGUCUGCGGGUUCGAGUCCUGUACGGAACG [A14G A15G A45U C62U]	≤ 0.5
GUUCCGUUGGCGUAAUGGUAACGCGUCUCCCUCGUAAGGAGAAGCCUGCGAGUUCGAGUCCCGUUCGGAACG [C34G A45C G51A A65U]	0.617
GUGCCGUUGGCGUAAUGGUAACGCGUCUCCCUCCUAAGGAGAAGACUGCGGGUUCGAGUGCCGUACGGAACG [U3G C60G]	0.577
GUUCCGUUGGCGUAAUGGCAACGCGUCUCGCUCCUAAGGCGAAGACUGCGAGUUCGAGUCACGUACGGAACG [U19C C30G A40C G51A C61A]	0.696
GUUCGGUUGGCGUAAUGCUAACGCGUCUCCCUCCUAAGGAGAAGACUGCGGGUUCGAGUCCAGUACGGAACG [C5G G18C C62A]	≤ 0.5
GUUCCGUUGGCGUGAUGGUAACGCGUCUCCCUCCUAAGGAGAAGUCUGCGGGUUCGAGUCCCGUACGGAACG [A14G A45U]	0.746
GUUCCGUUGGCGUCAUGAUAACGCGUCUCCCUCCUAAGGAGAAGACUACGGGUUCGAGUCCCGUACGGAACG [A14C G18A G48A]	≤ 0.5
GUUCCAUUGGCGUAAUGCUAACGCGUCUCCCUCCUACGGAGAAGACUGCGGGUUCGAGUCCCGUACGGAACG [G6A G18C A37C]	≤ 0.5
GUUCCGUUGGCGUAACGGUAACGCGUCACCCUCCUAAGGAGAAGACUGCGGGUUCGAGUCCCGUACGGAACG [U16C U28A]	0.827
